# The source made the active and inactive calls. No cut-off for these calls is given here.
# What was measured:
# Rattus norvegicus [1] = species on record: Rattus norvegicus; assay: Compound was evaluated for inhibition of binding of [3H]dopamine to rat caudate tissue.; type: functional, organism-based
# Rattus norvegicus [2] = species on record: Rattus norvegicus; assay: Compound was evaluated for inhibition of binding of [3H]spiroperidol to rat caudate tissue.; type: functional, organism-based
# Felis catus [3] = assay: Compound was evaluated for the inhibition of the cardioaccelerator nerve of the cat; I - inactive at a dose 4 umol/kg (n = 3); type: functional, organism-based
# Procedure, shortened: (§1)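 Cats were anaesthetised with pentobarbital sodium (30 mg/kg) injected into the thoracic cavity. The right cardioaccelerator nerve was isolated and stimulated through bipolar platinum electrodes at 2 Hz, 2-ms pulses and supramaximal voltage, usually for 30 s. Arterial pressure was recorded from the right femoral artery, and heart rate by cardiotachometer. The highest dose tested was 4 µmol/kg, with n = 3.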
# Felis catus [4] = assay: Compound was evaluated for the inhibition of the cardioaccelerator nerve of the cat at a dose 4 umol/kg; type: functional; procedure, shortened: as §1
# Felis catus [5] = assay: Compound was evaluated for the inhibition of the cardioaccelerator nerve of the cat at a dose 4 umol/kg (n = 3); type: functional; procedure, shortened: as §1
SMILES,IC50 (Rattus norvegicus [1]),IC50 (Rattus norvegicus [2]),ED50 (Felis catus [3]),ED50 (Felis catus [4]),ED50 (Felis catus [5])
Oc1cc(O)c2c(c1)C[C@H]1NCCC[C@@H]1C2,12800 nM,264000 nM,inactive,–,–
CCN1CCC[C@H]2c3cc(O)cc(O)c3CC[C@H]21,430 nM,10000 nM,–,> 4 µmol/kg,–
CCN1CCC[C@@H]2c3cc(O)cc(O)c3CC[C@H]21,90 nM,2400 nM,–,–,0.0021 µmol/kg
CN1CCc2cccc3c2[C@H]1Cc1ccc(O)c(O)c1-3 [APOMORPHINE],–,1100 nM,–,–,0.022 µmol/kg
CCN1CCC[C@@H]2Cc3c(O)cc(O)cc3C[C@H]21,440 nM,32000 nM,inactive,–,–
CCCN1CCC[C@H]2c3cc(O)cc(O)c3CC[C@H]21,1700 nM,11000 nM,–,> 4 µmol/kg,–
Oc1cc(O)c2c(c1)[C@@H]1CCCN[C@H]1CC2,1000 nM,25000 nM,–,–,–
CCCN1CCC[C@@H]2c3cc(O)cc(O)c3CC[C@H]21,40 nM,1000 nM,–,–,0.0047 µmol/kg
Oc1cc(O)c2c(c1)[C@@H]1CCCN[C@@H]1CC2,11100 nM,113000 nM,–,–,–
CCCN1CCC[C@@H]2Cc3c(O)cc(O)cc3C[C@H]21,370 nM,15000 nM,–,–,1.74 µmol/kg

# Source: ChEMBL document CHEMBL1122567, “Conformationally restricted congeners of dopamine derived from octahydrobenzo[g]quinoline and octahydrobenzo[f]quinoline” (J Med Chem, 1984)
